Assay [1] concerns MDA-MB-231. The assay can be described thus: Induction of apoptosis in human MDA-MB-231 cells assessed as increase in Bad protein expression at 3 to 9 uM measured after 48 hrs by western blot analysis. Type of assay: functional, cell-based. As to conditions: dose 3-9 µM. The essentials:
(§1)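 MCF-7 and MDA-MB-231 breast cancer cells treated 48 h with a concentration series, then lysed for protein. SDS-PAGE on 5–15% gels, transfer to nitrocellulose. Blocked 2 h in 5% nonfat milk/PBS-0.1% Tween 20, primary antibodies overnight at 4 °C, biotin-conjugated secondary 1 h. X-ray film detection with densitometric quantification.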
In general terms: In western blotting, separated proteins are transferred to a membrane and probed.

In assay [2] the test system is MDA-MB-231. The assay can be described thus: Potency index, ratio of 5-FU IC50 to test compound IC50 for anticancer activity against human MDA-MB-231 cells measured after 72 hrs by MTT assay. Type of assay: functional. The essentials: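 MTT assay: 3000 exponentially growing cells per well, 12 h at 37 °C. Medium replaced with compound at a range of concentrations for 72 h. MTT (5 mg/mL stock) added for 4 h, formazan dissolved in DMSO. Absorbance read at 570 nm (reference 630 nm); percent inhibition gives IC50. Index is 5-FU IC50 divided by test-compound IC50.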

Assay [3] concerns MDA-MB-231. The assay is described as follows: Induction of apoptosis in human MDA-MB-231 cells assessed as increase in Noxa protein expression at 3 to 9 uM measured after 48 hrs by western blot analysis. The format is functional, cell-based. As to conditions: dose 3-9 µM. In outline:
as §1

Assay [4] has as its system MCF7. The assay can be described thus: Cell cycle arrest in human MCF7 cells assessed as accumulation at G1 phase at 2 uM measured after 48 hrs by propidium iodide staining based flow cytometry (reference value: 70.09 %). Type of assay: functional. (In general: A flow cytometer gives signals particle by particle.)
Assay [5] concerns MCF7. The assay is described as follows: Induction of apoptosis in human MCF7 cells assessed as late apoptotic cells at 1 uM measured after 48 hrs by Annexin V-FITC/propidium iodide staining based flow cytometric analysis (reference value: 0.6 %). Type of assay: functional.
The subject of assay [6] is HeLa. The assay can be described thus: Anticancer activity against human HeLa cells assessed as inhibition of cell growth measured after 72 hrs by MTT assay. The format is functional, cell-based. In outline: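 Cells seeded at 3000 exponentially growing cells/well and incubated 12 h at 37 °C. Medium then replaced with fresh medium containing graded compound concentrations for 72 h; 5-FU positive control. MTT (5 mg/mL solution) added for 4 h, formazan dissolved in DMSO, absorbance read at 570 nm (reference 630 nm). Relative percentage inhibition of viable cells calculated; IC50 reported as mean ± standard deviation.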

The test system of assay [7] is MDA-MB-231. The assay is described as follows: Induction of apoptosis in human MDA-MB-231 cells assessed as increase in cleaved PARP protein expression at 9 uM measured after 48 hrs in presence of cdc25c inhibitor, NSC663284 by western blot analysis. Type of assay: functional, cell-based. In outline:
(§2)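 Four arms per cell line: untreated, test compound, 0.3 µM NSC663284 alone, and combination. Proteins harvested after 48 h and resolved by SDS-PAGE on 5–15% gels, transferred to nitrocellulose. Blocked 2 h in milk/PBS-Tween, primary antibodies overnight at 4 °C, biotin-conjugated secondary. Read on X-ray film with densitometry.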

In assay [8] the test system is MCF7. The assay is described as follows: Cell cycle arrest in human MCF7 cells assessed as accumulation at G2/M phase at 1 uM measured after 48 hrs by propidium iodide staining based flow cytometry (reference value: 0.01 %). The format is functional.
For assay [9], the system named is MDA-MB-231. The assay can be described thus: Induction of apoptosis in human MDA-MB-231 cells assessed as decrease in Mcl-1 protein expression at 3 to 9 uM measured after 48 hrs by western blot analysis. As to conditions: dose 3-9 µM. Type of assay: functional, cell-based. In outline: as §1
Assay [10] concerns MDA-MB-231. The assay is described as follows: Cell cycle arrest in human MDA-MB-231 cells assessed as accumulation at G1 phase at 3 uM measured after 48 hrs by propidium iodide staining based flow cytometry (reference value: 46.28%). Type of assay: functional.
The test system of assay [11] is MDA-MB-231. The assay is described as follows: Induction of apoptosis in human MDA-MB-231 cells assessed as increase in cleaved caspase 9 protein expression at 3 to 9 uM measured after 48 hrs by western blot analysis. Type of assay: functional, cell-based. As to conditions: dose 3-9 µM. The essentials: as §1
In assay [12] the test system is MCF7. The assay can be described thus: Induction of mitochondrial membrane potential loss in human MCF7 cells assessed as green fluorescence intensity at 4 uM measured after 48 hrs by JC1 staining-based flow cytometry analysis (reference value: 8.1 %). Type of assay: functional.
Assay [13] deals with MCF7. The assay is described as follows: Induction of apoptosis in human MCF7 cells assessed as increase in cleaved PARP protein expression at 1 to 4 uM measured after 48 hrs by western blot analysis. The format is functional, cell-based. The following applies: dose 1-4 µM. The essentials:
as §1

In assay [14] the test system is MDA-MB-231. The assay is described as follows: Induction of apoptosis in human MDA-MB-231 cells assessed as increase in cleaved caspase 3 protein expression at 9 uM measured after 48 hrs in presence of cdc25c inhibitor, NSC663284 by western blot analysis. The format is functional, cell-based. In outline: as §2
The subject of assay [15] is MCF7. The assay is described as follows: Cell cycle arrest in human MCF7 cells assessed as accumulation of cells at G2/M phase at 4 uM in presence of inhibitor cdc25c inhibitor, NSC663284 measured after 48 hrs by PI staining based flow cytometry. Type of assay: functional. In outline:
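Four arms (untreated, test compound alone, 0.3 NSC663284 alone, combination) applied to cells for 48 h. Cells were fixed in 70% ice-cold ethanol at 4 °C overnight and stained with RNase/PI for 30 min in the dark. G2/M fraction was read by flow cytometry.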

The subject of assay [16] is MDA-MB-231. The assay is described as follows: Antiproliferative activity against human MDA-MB-231 cells assessed as reduction in cell viability at 0.03 to 16 uM measured after 24 to 72 hrs by MTT assay. Type of assay: functional, cell-based. As to conditions: dose 0.03-16 µM, time 24-72 hrs. The essentials: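 MTT viability time course on the breast cancer cells with increasing compound concentrations for 24, 48 and 72 h. Cells seeded at 3000/well and allowed 12 h before treatment. MTT (5 mg/mL solution) applied for 4 h, crystals dissolved in DMSO, absorbance read at 570/630 nm. Viability expressed relative to untreated cells.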
(In general: Tetrazolium dyes change colour on reduction, which living cells bring about.)

In assay [17] the test system is MCF7. The assay is described as follows: Induction of DNA damage in human MCF7 cells assessed as increase in Chk2 phosphorylation at Thr68 residue at 1 to 4 uM measured after 48 hrs by western blot analysis. Type of assay: functional, cell-based. The following applies: dose 1-4 µM. In outline: (§3)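 Cells exposed to graded concentrations for 48 h, then proteins extracted. Run on SDS-PAGE (5–15% gels) and transferred to nitrocellulose. Blocked 2 h in 5% nonfat milk in PBS/0.1% Tween 20, primary antibody overnight at 4 °C, biotin-conjugated secondary 1 h. Visualized on X-ray film with densitometric quantitation; three independent experiments.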

The subject of assay [18] is MCF7. The assay can be described thus: Induction of apoptosis in human MCF7 cells assessed as early apoptotic cells at 4 uM measured after 48 hrs in presence of cdc25c inhibitor, NSC663284 by AnnexinV-FITC/PI staining based flow cytometry (reference value: 0.9%). Type of assay: functional.
Assay [19] has as its system MCF7. The assay is described as follows: Cell cycle arrest in human MCF7 cells assessed as accumulation at G1 phase at 4 uM measured after 48 hrs by propidium iodide staining based flow cytometry (reference value: 70.09 %). Type of assay: functional.
Assay [20] concerns MCF7. The assay is described as follows: Induction of G2/M phase cell cycle arrest in human MCF7 cells assessed as increase in cdc25c protein expression at 1 to 4 uM measured after 48 hrs by western blot analysis. Type of assay: functional, cell-based. As to conditions: dose 1-4 µM. The essentials: as §3
For assay [21], the system named is MCF7. The assay can be described thus: Induction of G2/M phase cell cycle arrest in human MCF7 cells assessed as upregulation of p-cdc25c protein expression at 4 uM measured after 48 hrs in presence of cdc25c inhibitor, NSC663284 by western blot analysis. Type of assay: functional, cell-based. The essentials: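 Four groups (untreated, test compound, 0.3 NSC663284, combination) treated 48 h before protein extraction. Lysates resolved by SDS-PAGE (5–15%) and blotted to nitrocellulose. Blocked 2 h in 5% milk/PBS-0.1% Tween 20, primary antibody overnight at 4 °C, biotinylated secondary 1 h. Detected on X-ray film and quantified by densitometry.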

The values that follow come from ChEMBL document CHEMBL4837218, “Synthesis and in vitro antitumour activity of 4(R)-methyl-3-O-phosphonomethyl-α-l-threose nucleosides” (Eur J Med Chem, 2021).

Calls of active or inactive are those of the source. The calls are words filed in the database; no cut-off is given here.

In the case of `C[C@H]1O[C@@H](n2cnc3c(N)nc(F)nc32)[C@H](O)[C@H]1OCP(=O)([O-])[O-].[Na+].[Na+]`, the outcome in assay [1], in assay [3], in [9], in assay [11], in [13] and in [16] was Active. Also, the result in assay [17] and in assay [20] was Active. The “Ratio IC50” value in assay [2] amounted to 47. Further, the Activity in assay [4] is listed as 41.43%; in [5], 4.6%; in assay [8], 16.26%; in [10], 44.13%; in assay [12], 58.1%; in assay [18] it was 8.6%. The Activity in assay [19] was 41.95%. Moreover, the 50% inhibitory concentration (IC50) in assay [6] stood at 6.2 µM. Further, the outcome in assay [7], in assay [14], in assay [15] and in [21] was inactive.

The term IC50 denotes the point on the concentration scale where inhibition reaches its midpoint.
